Calls of active or inactive are those of the source. No cut-off for these calls is given here.
What was measured:
Type in all cases: functional
NCI-H522 = experiment: Growth inhibition of human NCI-H522 cells at 10 uM after 48 hrs by coulter counting
Procedure, shortened: (§1)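 Single-dose primary screen across the full NCI 60-cell-line panel. Stocks were made in DMSO and diluted in PBS to a final DMSO below 1%. Cultures at 6 × 10⁴ cells/ml were run in duplicate wells alongside PBS/DMSO vehicle controls at 37 °C in humidified 5% CO₂. Data were expressed as percent growth of treated cells.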

A549 = experiment: Growth inhibition of human A549 cells at 10 uM after 48 hrs by coulter counting; procedure, shortened: as §1
SF-268 = experiment: Growth inhibition of human SF268 cells at 10 uM after 48 hrs by coulter counting; conditions: SF-268, 48 h, read-out: GI; procedure, shortened: as §1
SR = experiment: Growth inhibition of human SR cells at 10 uM after 48 hrs by coulter counting
Procedure, shortened: (§2)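 Single-dose screen in the NCI 60 human tumor cell line panel (nine subpanels). Compounds dissolved in DMSO and diluted in phosphate buffered saline, keeping final DMSO below 1%. Added in duplicate wells to cells at 6 × 10⁴ cells/ml. Controls held PBS and DMSO at matching dilutions. Incubated at 37 °C, humidified, 5% CO₂. Reported as percent growth of treated cells.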

[1] = Cytotoxicity against human CNS cancer cells after 48 hrs by coulter counting; conditions: Cancer cell lines
Procedure, shortened: (§3)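 NCI 60-cell-line panel covering nine tumour subpanels, tested over a 5-log dose range. Compounds were dissolved in DMSO and diluted in phosphate-buffered saline to a final DMSO below 1%. Wells held 6 × 10⁴ cells/ml and were run in duplicate. Controls contained PBS and DMSO at matching dilutions. Incubation was at 37 °C in humidified 5% CO₂. GI₅₀, TGI and LC₅₀ were reported.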

KM12 = experiment: Growth inhibition of human KM12 cells at 10 uM after 48 hrs by coulter counting; procedure, shortened: as §1
SF-295 = experiment: Growth inhibition of human SF295 cells at 10 uM after 48 hrs by coulter counting; procedure, shortened: as §1
[2] = Cytotoxicity against human leukemia cells after 48 hrs by coulter counting; conditions: Leukemia cell; procedure, shortened: as §3
SF-539 = experiment: Growth inhibition of human SF539 cells at 10 uM after 48 hrs by coulter counting; conditions: SF-539, 48 h, read-out: GI; procedure, shortened: as §1
NCI-H460 = experiment: Growth inhibition of human NCI-H460 cells at 10 uM after 48 hrs by coulter counting; procedure, shortened: as §1
[3] = Cytotoxicity against human ovarian cancer cells after 48 hrs by coulter counting; conditions: Cancer cell lines; procedure, shortened: as §3
MOLT-4 = experiment: Growth inhibition of human MOLT4 cells at 10 uM after 48 hrs by coulter counting; procedure, shortened: as §1
NSCLC = experiment: Cytotoxicity against human NSCLC cells after 48 hrs by coulter counting; procedure, shortened: as §3
M14 = experiment: Growth inhibition of human M14 cells at 10 uM after 48 hrs by coulter counting; procedure, shortened: as §1
UACC-257 = experiment: Growth inhibition of human UACC257 cells at 10 uM after 48 hrs by coulter counting; procedure, shortened: as §2
NCI/ADR-RES = experiment: Growth inhibition of human NCI/ADR-RES cells at 10 uM after 48 hrs by coulter counting; conditions: read-out: GI; procedure, shortened: as §1
NCI-H226 = experiment: Growth inhibition of human NCI-H226 cells at 10 uM after 48 hrs by coulter counting; procedure, shortened: as §1
BT-549 = experiment: Growth inhibition of human BT549 cells at 10 uM after 48 hrs by coulter counting; procedure, shortened: as §1
U-251 = experiment: Growth inhibition of human U251 cells at 10 uM after 48 hrs by coulter counting; procedure, shortened: as §2
[4] = Cytotoxicity against human breast cancer cells after 48 hrs by coulter counting; conditions: Cancer cell lines; procedure, shortened: as §3
UACC-62 = experiment: Growth inhibition of human UACC62 cells at 10 uM after 48 hrs by coulter counting; procedure, shortened: as §2
HT-29 = experiment: Growth inhibition of human HT-29 cells at 10 uM after 48 hrs by coulter counting; procedure, shortened: as §1
HCT-116 = experiment: Growth inhibition of human HCT116 cells at 10 uM after 48 hrs by coulter counting; procedure, shortened: as §1
SNB-19 = experiment: Growth inhibition of human SNB19 cells at 10 uM after 48 hrs by coulter counting; conditions: SNB-19, 48 h, read-out: GI; procedure, shortened: as §1
UO-31 = experiment: Growth inhibition of human UO31 cells at 10 uM after 48 hrs by coulter counting; procedure, shortened: as §2
RPMI-8226 = experiment: Growth inhibition of human RPMI8226 cells at 10 uM after 48 hrs by coulter counting; procedure, shortened: as §1
EKVX = experiment: Growth inhibition of human EKVX cells at 10 uM after 48 hrs by coulter counting; procedure, shortened: as §1
HOP-62 = experiment: Growth inhibition of human HOP62 cells at 10 uM after 48 hrs by coulter counting; procedure, shortened: as §1
DU-145 = experiment: Growth inhibition of human DU145 cells at 10 uM after 48 hrs by coulter counting; procedure, shortened: as §1
CCRF-CEM = experiment: Growth inhibition of human CCRF-CEM cells at 10 uM after 48 hrs by coulter counting; conditions: read-out: GI; procedure, shortened: as §1
MCF7 = experiment: Growth inhibition of human MCF7 cells at 10 uM after 48 hrs by coulter counting; conditions: MCF7, 48 h, read-out: GI; procedure, shortened: as §1
CAKI-1 = experiment: Growth inhibition of human Caki1 cells at 10 uM after 48 hrs by coulter counting; procedure, shortened: as §1
MDA-MB-435 = experiment: Growth inhibition of human MDA-MB-435 cells at 10 uM after 48 hrs by coulter counting; procedure, shortened: as §1
K562 = experiment: Growth inhibition of human K562 cells at 10 uM after 48 hrs by coulter counting; procedure, shortened: as §1
SK-MEL-5 = experiment: Growth inhibition of human SK-MEL-5 cells at 10 uM after 48 hrs by coulter counting; procedure, shortened: as §1
HL-60(TB) = experiment: Growth inhibition of human HL-60(TB) cells at 10 uM after 48 hrs by coulter counting
Procedure, shortened: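 Test compound was dissolved in DMSO and diluted in phosphate-buffered saline to a final DMSO level below 1%. Dilutions were plated in duplicate with cell culture at 6 × 10⁴ cells/ml. Vehicle controls held PBS and DMSO at matching dilutions. Incubation was at 37 °C, humidified, under 5% CO₂. Data were reported as percent growth of treated cells.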

IGROV-1 = experiment: Growth inhibition of human IGROV1 cells at 10 uM after 48 hrs by coulter counting; procedure, shortened: as §1
ACHN = experiment: Growth inhibition of human ACHN cells at 10 uM after 48 hrs by coulter counting; procedure, shortened: as §1
[5] = Growth inhibition of human NCI-322M cells at 10 uM after 48 hrs by coulter counting; conditions: read-out: GI; procedure, shortened: as §1
T47D = experiment: Growth inhibition of human T47D cells at 10 uM after 48 hrs by coulter counting; conditions: read-out: GI; procedure, shortened: as §2
[6] = Cytotoxicity against human renal cancer cells after 48 hrs by coulter counting; conditions: Cancer cell lines; procedure, shortened: as §3
OVCAR-4 = experiment: Growth inhibition of human OVCAR4 cells at 10 uM after 48 hrs by coulter counting; conditions: OVCAR-4, 48 h, read-out: GI; procedure, shortened: as §1
[7] = Cytotoxicity against human prostate cancer cells after 48 hrs by coulter counting; conditions: Cancer cell lines; procedure, shortened: as §3
SK-MEL-28 = experiment: Growth inhibition of human SK-MEL-28 cells at 10 uM after 48 hrs by coulter counting; conditions: SK-MEL-28, 48 h, read-out: GI; procedure, shortened: as §1
NCI-H23 = experiment: Growth inhibition of human NCI-H23 cells at 10 uM after 48 hrs by coulter counting; procedure, shortened: as §1
LOX IMVI = experiment: Growth inhibition of human LOXIMVI cells at 10 uM after 48 hrs by coulter counting; procedure, shortened: as §1
[8] = Cytotoxicity against human colon cancer cells after 48 hrs by coulter counting; conditions: Cancer cell lines; procedure, shortened: as §3
SNB-75 = experiment: Growth inhibition of human SNB75 cells at 10 uM after 48 hrs by coulter counting; conditions: SNB-75, 48 h, read-out: GI; procedure, shortened: as §1
HCC 2998 = experiment: Growth inhibition of human HCC2998 cells at 10 uM after 48 hrs by coulter counting; procedure, shortened: as §1
SK-MEL-2 = experiment: Growth inhibition of human SK-MEL-2 cells at 10 uM after 48 hrs by coulter counting; procedure, shortened: as §1
A498 = experiment: Growth inhibition of human A498 cells at 10 uM after 48 hrs by coulter counting; procedure, shortened: as §1
[9] = read-out: LC50 (the source's name)

COc1cc(/C=C2\CCCC3=C2N=C2SC=CN2C3c2cc(OC)c(OC)c(OC)c2)cc(OC)c1OC (stereo not given)
growth inhibition (GI) (NCI-H522): Active
growth inhibition (GI) (A549): Active
inhibition of growth at 10 µM (SF-268): 95%
growth inhibition (GI) (SR): Active
GI50 [1]: 47.8 µM
LC50 [1]: > 100 µM
TGI [1]: > 100 µM
growth inhibition (GI) (KM12): Active
growth inhibition (GI) (SF-295): Active
GI50 [2]: 2 µM
TGI [2]: > 100 µM
CC50 [2, 9]: > 100 µM
inhibition of growth at 10 µM (SF-539): 91.3%
growth inhibition (GI) (NCI-H460): Active
GI50 [3]: 1.9 µM
TGI [3]: > 100 µM
CC50 [3, 9]: > 100 µM
growth inhibition (GI) (MOLT-4): Active
GI50 (NSCLC): 2.3 µM
TGI (NSCLC): > 100 µM
CC50 (NSCLC; [9]): > 100 µM
growth inhibition (GI) (M14): Active
growth inhibition (GI) (UACC-257): Active
inhibition of growth at 10 µM (NCI/ADR-RES): 90.5%
growth inhibition (GI) (NCI-H226): Active
growth inhibition (GI) (BT-549): Active
growth inhibition (GI) (U-251): Active
GI50 [4]: 2.2 µM
TGI [4]: > 100 µM
CC50 [4, 9]: > 100 µM
growth inhibition (GI) (UACC-62): Active
growth inhibition (GI) (HT-29): Active
growth inhibition (GI) (HCT-116): Active
inhibition of growth at 10 µM (SNB-19): 79%
growth inhibition (GI) (UO-31): Active
growth inhibition (GI) (RPMI-8226): Active
growth inhibition (GI) (EKVX): Active
growth inhibition (GI) (HOP-62): Active
growth inhibition (GI) (DU-145): Active
inhibition of growth at 10 µM (CCRF-CEM): 94.1%
inhibition of growth at 10 µM (MCF7): 76%
growth inhibition (GI) (CAKI-1): Active
growth inhibition (GI) (MDA-MB-435): Active
growth inhibition (GI) (K562): Active
growth inhibition (GI) (SK-MEL-5): Active
growth inhibition (GI) (HL-60(TB)): Active
growth inhibition (GI) (IGROV-1): Active
growth inhibition (GI) (ACHN): Active
inhibition of growth at 10 µM [5]: 99.5%
inhibition of growth at 10 µM (T47D): 69%
GI50 [6]: 1.8 µM
LC50 (concentration giving 50% net cell kill) [6]: > 100 µM
TGI [6]: > 100 µM
inhibition of growth at 10 µM (OVCAR-4): 79.5%
GI50 [7]: 2 µM
LC50 (concentration killing 50% of cells) [7]: > 100 µM
TGI [7]: > 100 µM
inhibition of growth at 10 µM (SK-MEL-28): 89.7%
growth inhibition (GI) (NCI-H23): Active
growth inhibition (GI) (LOX IMVI): Active
GI50 [8]: 1.6 µM
inhibition of growth at 10 µM (SNB-75): 65%
growth inhibition (GI) (HCC 2998): Active
growth inhibition (GI) (SK-MEL-2): Active
growth inhibition (GI) (A498): Active

Reference: ChEMBL document CHEMBL1926614, “Substituted thiazoles V. synthesis and antitumor activity of novel thiazolo[2,3-b]quinazoline and pyrido[4,3-d]thiazolo[3,2-a]pyrimidine analogues” (2012)
